# Experimental data taken from ChEMBL document CHEMBL4433233, “Folic acid conjugates of a bleomycin mimic for selective targeting of folate receptor positive cancer cells” (Bioorg Med Chem Lett, 2019).
# Calls of active or inactive are those of the source. The rule behind the calls is not given here.
# Columns and labels:
# KB [1] = assay: Cytotoxicity against human KB cells in high folate medium assessed as reduction in metabolic activity at 30 uM incubated for 24 to 72 hrs in the presence of excess folic acid by MTS assay; assay type: functional, cell-based
# In short: (§1)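 Competition MTS assay in standard RPMI medium (high folate). Cells were co-treated with 30 μM compound plus 150 μM FA, or with 150 μM FA alone, for 24, 48 and 72 h, and metabolic activity was read by MTS.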
# KB [2] = assay: Cytotoxicity against human KB cells in high folate medium assessed as reduction in metabolic activity at 30 uM incubated for 24 to 72 hrs by MTS assay; assay type: functional, cell-based
# In short: (§2)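 MTS assay in standard high folate medium (RPMI-1640 containing 2.3 μM FA, 10% FCS). Cells were treated with 30 or 50 μM compound for 24, 48 and 72 h. Metabolic activity was compared with solvent control.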
# MCF7 [3] = assay: (§3) Cytotoxicity against human MCF7 cells in low folate medium assessed as metabolic activity at 50 uM incubated for 72 hrs by MTS assay relative to control; assay type: ADME, cell-based; conditions: mcf7, 72 h, 50 µM
# In short: (§4)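 MTS metabolic-activity assay under low folate conditions (RPMI-1640, 10% dialyzed FCS, supplemented with 2 nM FA). Compounds were added as free ligand at 30 or 50 μM for 24, 48 and 72 h. Activity is expressed relative to DMSO control. Each treatment was run in triplicate and each experiment three times; mean ± SEM.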
# KB [4] = assay: Induction of ROS generation in human KB cells at 30 uM incubated for 72 hrs by APF probe-based flow cytometer analysis relative to control; assay type: functional
# In short: (§5)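 Cells were treated with 30 μM compound. Highly reactive oxygen species were detected with the APF probe, and APF mean fluorescence intensity was measured by FACS and normalized to solvent control.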
# DNA = assay: Induction of Escherichia coli XL1 Blue pUC18 DNA cleavage assessed as turnover frequency in presence of DTT and 1 equivalent of (NH4)2Fe(SO4)2.6H2O at 1 uM by agarose gel electrophoresis method; assay type: nucleic-acid assay
# In short: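 Supercoiled pUC18 plasmid DNA was incubated at 37 °C with 1 μM iron complex in the presence of DTT as reductant. Strand cleavage was followed and turnover frequency determined.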
# IGROV-1 [5] = assay: Cytotoxicity against human IGROV1 cells in low folate medium assessed as metabolic activity at 30 uM incubated for 72 hrs by MTS assay relative to control; assay type: functional; in short: as §4
# [6] = Binding affinity to iron assessed as formation of iron complex in the presence of Fe(ClO4)2 and GSH after 5 mins by LC-MS analysis
# In short: (§6)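 Conjugate kept in tris-HCl buffer pH 8.5 with two equivalents of Fe(ClO4)2 and 5 mM glutathione. LC-MS was used to follow in situ iron-complex formation and disulphide cleavage products at 5 min, 20 min and for a further 3 h.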
# MCF7 [7] = assay: Induction of ROS generation in human MCF7 cells at 30 uM incubated for 72 hrs by APF probe-based flow cytometer analysis relative to control; assay type: cell-based; conditions: mcf7, 72 h; in short: as §5
# KB [8] = assay: Cytotoxicity against human KB cells in low folate medium assessed as metabolic activity at 30 uM measured after 72 hrs by MTS assay relative to control; assay type: functional; in short: as §4
# KB [9] = assay: Cytotoxicity against human KB cells in low folate medium assessed as reduction in metabolic activity at 30 uM measured after 48 hrs by MTS assay; assay type: functional, cell-based
# In short: (§7)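 MTS assay on KB cells under low folate conditions (RPMI-1640, 10% dialyzed FCS, 2 nM FA). Cells were exposed to 30 or 50 μM compound as free ligand for 24, 48 and 72 h and compared with DMSO control. Treatments in triplicate, experiment repeated three times; mean ± SEM.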
# MCF7 [10] = assay: (§8) Cytotoxicity against human MCF7 cells in low folate medium assessed as metabolic activity at 30 uM incubated for 72 hrs by MTS assay relative to control; assay type: ADME, cell-based; conditions: mcf7, 72 h, 30 µM; in short: as §4
# IGROV-1 [11] = assay: Cytotoxicity against human IGROV1 cells in low folate medium assessed as metabolic activity at 50 uM incubated for 72 hrs by MTS assay relative to control; assay type: functional; in short: as §4
# MCF7 [12] = assay: Cytotoxicity against human MCF7 cells in high folate medium assessed as reduction in metabolic activity at 30 uM incubated for 24 to 72 hrs in the presence of excess folic acid by MTS assay; assay type: ADME, cell-based; conditions: mcf7, 30 µM; in short: as §1
# MCF7 [13] = assay: Cytotoxicity against human MCF7 cells in high folate medium assessed as reduction in metabolic activity at 50 uM incubated for 24 to 72 hrs by MTS assay; assay type: ADME, cell-based; conditions: mcf7, 50 µM; in short: as §2
# IGROV-1 [14] = assay: Cytotoxicity against human IGROV1 cells in high folate medium assessed as reduction in metabolic activity at 30 uM incubated for 24 to 72 hrs in the presence of excess folic acid by MTS assay; assay type: functional, cell-based; in short: as §1
# Homo sapiens = organism: Homo sapiens; assay: Displacement of folate-FITC from folate receptor in human KB cells at 25 to 1000 pmol incubated for 10 mins by FITC staining-based FACS analysis; assay type: cell-based
# In short: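 Competition binding in 0.5·10^6 KB cells per experiment. Compound at 25, 50, 100, 250, 500 or 1000 pmol was combined with 50 pmol Folate-FITC. Cell-bound fluorescence was read by FACS as MFI on channel PL-1. Mean ± SEM, N ≥ 5.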
# KB [15] = assay: Cytotoxicity against human KB cells in low folate medium assessed as metabolic activity at 50 uM measured after 72 hrs by MTS assay relative to control; assay type: functional; in short: as §4
# [16] = Stability in pH 8.5 tris-HCl buffer assessed as cleavage of compound in presence of Fe(ClO4)2 and GSH incubated for 3 hrs by LC-MS analysis; conditions: pH 8.5, 3 h
# KB [17] = assay: Cytotoxicity against human KB cells in low folate medium assessed as reduction in metabolic activity at 50 uM measured after 48 hrs by MTS assay; assay type: functional, cell-based; in short: as §7
# [18] = as §3; assay type: ADME, cell-based; conditions: MCF7 cells, read-out: Activity; in short: as §4
# [19] = as §8; assay type: ADME, cell-based; conditions: MCF7 cells, read-out: Activity; in short: as §4
# [20] = Stability in pH 8.5 tris-HCl buffer assessed as cleavage of compound in presence of Fe(ClO4)2 and GSH incubated for 20 mins by LC-MS analysis; assay type: physicochemical; conditions: pH 8.5, 20 min; in short: as §6
# [21] = Stability in pH 8.5 tris-HCl buffer assessed as compound cleavage in presence of Fe(ClO4)2 and GSH after 5 mins by LC-MS analysis; assay type: physicochemical; conditions: pH 8.5, 5 min; in short: as §6
# KB [22] = assay: Cytotoxicity against human KB cells in low folate medium assessed as reduction in metabolic activity at 1 to 150 uM incubated for 24 to 72 hrs by MTS assay; assay type: functional, cell-based
# In short: (§9)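 MTS metabolic-activity assay in low folate RPMI-1640 with 10% dialyzed FCS and 2 nM FA. Compound concentrations ran from 1 to 150 μM, with incubation for 24, 48 and 72 h. IC50 values were derived from the concentration-response data.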
# IGROV-1 [23] = assay: Cytotoxicity against human IGROV1 cells in low folate medium assessed as reduction in metabolic activity at 1 to 150 uM incubated for 24 to 72 hrs by MTS assay; assay type: functional, cell-based; in short: as §9
# [24] = Retention time of the compound by LC-MS analysis; assay type: physicochemical
# MCF7 [25] = assay: Cytotoxicity against human MCF7 cells in low folate medium assessed as reduction in metabolic activity at 1 to 150 uM incubated for 24 to 72 hrs by MTS assay; assay type: ADME, cell-based; conditions: mcf7, 150 µM; in short: as §9
SMILES,Activity (KB [1]),Activity (KB [2]),Activity (KB [4]),Activity (DNA) [s⁻¹],Activity (IGROV-1 [5]) [%],Activity [6],fold change (FC) (MCF7 [7]),Activity (KB [8]) [%],Activity (IGROV-1 [11]) [%],Activity (MCF7 [12]),Activity (MCF7 [13]),Activity (IGROV-1 [14]),Activity (Homo sapiens),Activity (KB [15]) [%],Retention_time [24] [min],also measured
Nc1nc(O)c2nc(CNc3ccc(C(=O)N[C@@H](CCC(=O)NCCNC(=O)CCCCCCC(=O)NCCCNC(=O)c4ccc(CN(Cc5ccccn5)C(c5ccccn5)c5ccccn5)nc4)C(=O)O)cc3)cnc2n1,inactive,inactive,inactive,0.16,82.4,Active,1.6,88.1,58.1,Non-Toxic,Non-Toxic,inactive,Active,62.4,–,Activity (MCF7 [3]): Non-Toxic; Activity (KB [9]): inactive; Activity (MCF7 [10]): Non-Toxic; Stability [16]: Stable; Activity (KB [17]): inactive
Nc1nc(O)c2nc(CNc3ccc(C(=O)N[C@@H](CCC(=O)NCCNC(=O)CCSSCCC(=O)NCCCNC(=O)c4ccc(CN(Cc5ccccn5)C(c5ccccn5)c5ccccn5)nc4)C(=O)O)cc3)cnc2n1,inactive,inactive,–,0.19,47.2,Active,1.6,38.8,22,Non-Toxic,Non-Toxic,inactive,Active,11.2,–,"viability at 72 h, 50 µM [18]: 76.4%; fold change (FC) (KB [4]): 3.5; viability at 72 h, 30 µM [19]: 78.9%; Stability [20]: Unstable; Stability [21]: Unstable"
Nc1nc(=O)c2nc(CNc3ccc(C(=O)N[C@@H](CCC(=O)O)C(=O)O)cc3)cnc2[nH]1,–,–,inactive,–,–,–,–,–,–,–,–,–,Active,–,–,Activity (KB [22]): inactive; Activity (IGROV-1 [23]): inactive
Nc1nc(O)c2nc(CNc3ccc(C(=O)N[C@@H](CCC(=O)NCCNC(=O)CCSSC[C@H](NC(=O)CC[C@H](N)C(=O)O)C(=O)NCC(=O)O)C(=O)O)cc3)cnc2n1,–,–,–,–,–,–,–,–,–,–,–,–,–,–,8.77,–
Nc1nc2ncc(CNc3ccc(C(=O)N[C@@H](CCC(=O)O)C(=O)O)cc3)nc2c(=O)[nH]1 [FOLIC ACID],–,–,–,–,–,–,–,–,–,–,–,–,–,–,–,Activity (MCF7 [25]): Non-Toxic
Nc1nc(O)c2nc(CNc3ccc(C(=O)N[C@@H](CCC(=O)NCCNC(=O)CCS)C(=O)O)cc3)cnc2n1,–,–,–,–,–,–,–,–,–,–,–,–,–,–,9.12,–
